# RGS4 inh – human RGS4 inhibition; HEK293 M3R/RGS4 inducible, Fluo-4 calcium flux; hits give high values; triggered by carbachol at its EC20; AID 463165; actives 0.45% (n = 310,000); B-score at 10 µM;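 active = B-score, a plate-corrected calcium signal, over three deviations above library mean, with baseline fluorescence within five deviations of library mean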;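 note: RGS4 expression induced by doxycycline in cells with stable M3 receptor; B-score is computed from the integrated fluorescence ratio over baseline after carbachol; higher B-score means a larger calcium signal and so more RGS4 inhibition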
# Target sequence (P49798 whole entry, looked up): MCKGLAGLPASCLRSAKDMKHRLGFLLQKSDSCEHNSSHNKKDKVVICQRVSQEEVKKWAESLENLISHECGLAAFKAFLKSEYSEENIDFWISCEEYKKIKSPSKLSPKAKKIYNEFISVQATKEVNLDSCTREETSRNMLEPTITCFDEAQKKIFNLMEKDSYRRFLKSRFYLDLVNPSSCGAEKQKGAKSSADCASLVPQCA
# MrgX1 antag – antagonists of human MrgX1 receptor; actives 1.3% (n = 310,000); B-score at 10 µM; Q96LB2; AID 588676; MRGX1-HEK293 calcium flux, Fluo-4, BAM8-22 antagonism; hits give low values;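 active = calcium-response B-score plate-corrected more than 3 library SD below zero, starting fluorescence within 5 deviations, no agonist response on first addition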;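 note: peak minus trough fluorescence over baseline after final BAM8-22 challenge near maximal dose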
# Target sequence (Q96LB2 whole entry, looked up): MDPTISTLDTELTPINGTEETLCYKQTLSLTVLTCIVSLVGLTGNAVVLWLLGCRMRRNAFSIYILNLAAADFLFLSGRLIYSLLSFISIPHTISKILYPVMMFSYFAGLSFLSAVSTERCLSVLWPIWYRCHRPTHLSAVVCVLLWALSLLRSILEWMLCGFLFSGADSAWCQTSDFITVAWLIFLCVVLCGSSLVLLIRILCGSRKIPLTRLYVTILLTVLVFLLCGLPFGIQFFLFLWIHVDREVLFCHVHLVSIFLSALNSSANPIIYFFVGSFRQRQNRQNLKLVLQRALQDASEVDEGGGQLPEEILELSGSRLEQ
# MrgX1 agonist – human MrgX1 receptor agonism, primary screen; Q96LB2; MrgX1-HEK293 cells, Fluo-4 calcium fluorescence, agonist mode; hits give high values; B-score at 10 µM; actives 0.44% (n = 310,000); AID 588627;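 active = calcium response B-score plate-corrected fluorescence ratio at least 3 library SD, with starting fluorescence B-score inside 5 SD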
#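 Material – MrgX1-expressing HEK293 cells · Input – 15,000 cells seeded per well · Dosing – compound as first of three additions · Times – overnight seeding, then 1 h dark dye loading · Measured by – kinetic Fluo-4 NW fluorescence of intracellular calcium · Read-out – B-scored fluorescence response ratio · Benchmarks – positive and negative control wells on each plate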
# MrgX1 PAM – human MrgX1 positive allosteric modulation, primary screen; MrgX1-HEK293, Fluo-4 calcium flux, FDSS; hits give high values; B-score at 10 µM; actives 0.63% (n = 310,000); Q96LB2;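 active = plate-corrected calcium response at least 3 library SD above typical, normal starting fluorescence, not activating the receptor alone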;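 note: compound read alongside a low EC10 to EC30 dose of BAM8-22 agonist; peak minus trough fluorescence over baseline measured at the second addition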
# RGS4 act – RGS4 potentiation or activation; HEK293 M3R/inducible RGS4, carbachol calcium flux Fluo4; hits give low values; B-score at 10 µM; actives 0.92% (n = 310,000);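 active = B-score of the integrated calcium signal more than 4 SD below the library mean, with starting fluorescence not abnormally high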;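 note: negative B-score means reduced calcium response which marks RGS4 activation or potentiation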
#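 Reagent: ECmax carbachol challenge; Test system: M3R-expressing HEK293 line, RGS4 induced by doxycycline; Schedule: overnight RGS4 induction, 30 min dye load 37 °C, 20 min compound RT; Detection: calcium dye Fluo4 fluorescence; Read-out: Agonist-evoked peak-minus-minimum fluorescence over baseline, integrated ratio, B score.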
# MrgX1 antag conf – reconfirmed antagonist of human MrgX1 receptor signaling; shares compounds with MrgX1 antag; MrgX1-HEK293, BAM8-22 calcium flux, Fluo-4; hits give low values; remaining BAM8-22 calcium response % of control (hits give low values), % at 10 µM; actives 19% (n = 2,300); AID 602420;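 active = remaining agonist calcium response no higher than 100% minus 3 SD of agonist-only control wells, with starting fluorescence near control levels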;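 note: agonist BAM8-22 given at a near maximal EC90 to ECmax level; peak minus minimum fluorescence divided by baseline after agonist addition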
# HEK293 Ca flux – MrgX1 antagonist counter-screen hit in parental HEK293 cells; shares compounds with MrgX1 antag; fluorescence ratio F(max-min)/F0 at 10 µM; AID 624111; Fluo-4 calcium fluorescence, FDSS; actives 2% (n = 4,000);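 active = duplicate-averaged calcium fluorescence ratio at least three times the standard deviation of buffer wells, a nonspecific response in parental cells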
# HEK293 Ca counter – MrgX1 allosteric activator counter-screen hit in parental HEK293 cells | AID 624114 | actives 0.4% (n = 4,000) | shares compounds with MrgX1 antag | fluorescence ratio F(max-min)/F0 at 10 µM | parental HEK293 calcium flux, Fluo-4 fluorescence ratio; hits give high values;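 active = calcium fluorescence ratio, averaged over duplicates, at least 3 SD of the buffer-well ratio, meaning a nonspecific response in receptor-free cells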;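 note: untransfected parental HEK293 lacking MrgX1 used as counterscreen for MrgX1 allosteric activators; fluorescence change taken during the second addition on a kinetic imager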
# HEK293 Ca cntr2 – activity in parental HEK293 cells lacking MrgX1 receptor; shares compounds with MrgX1 antag; Fluo-4 calcium fluorescence (FDSS); hits give high values; fluorescence ratio F(max-min)/F0 at 10 µM; actives 8.7% (n = 4,000); AID 624115;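 active = calcium fluorescence ratio at least three times the spread of buffer wells, meaning a non-specific response in parental cells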
# The depositor's hits bear a star; i = inactive; / = no result shown. Compounds with a hit are over-represented: about 3.5% of the library has one in this group of screens.
SMILES,RGS4 inh,MrgX1 antag,MrgX1 agonist,MrgX1 PAM,RGS4 act,MrgX1 antag conf,HEK293 Ca flux,HEK293 Ca counter,HEK293 Ca cntr2
Cc1ccc(-c2nnc(SCC(N)=O)n2C)cc1,i,-4.9*,i,i,i,i,i,i,i
COc1ccccc1/C=N/NC(=O)CC(=O)NCc1ccccc1,i,i,i,i,i,/,/,/,/
CC1=Nc2ccccc2/C1=C/c1nc(-c2ccc(C)s2)oc1O,i,-6.1*,i,i,i,57%*,i,i,i
CCOC(=O)C1CCCN(C(=O)CCCn2nnnc2CN2CCOCC2)C1 (centres undefined),i,/,/,/,i,/,/,/,/
Cc1ccc(-c2nnc3n2CCCCC3)cc1,i,i,i,i,i,/,/,/,/
O=C(c1cn(CC(=O)N2CCCCC2)c2ccccc12)C1CC1,i,-5*,i,i,i,i,i,i,i
Cc1ccc(NC(=O)c2ccc(F)cc2F)cc1NS(C)(=O)=O,i,i,i,i,i,/,/,/,/
CCN(CC)S(=O)(=O)c1cccc(NC(=O)C2SC(=Nc3ccc(C)cc3C)C(C(=O)NC(C)COC)=C2N)c1 (centres undefined),i,i,i,i,i,/,/,/,/
CC(C)c1ccc(/C=N/NC(=O)c2cccc(Cl)c2)cc1,i,i,i,i,i,/,/,/,/
Cc1ccc2c(c1)nnn2C1CCN(S(=O)(=O)c2ccc(C(=O)NC3CCCC3)cc2)CC1,i,i,i,i,i,/,/,/,/
COC(=O)c1c(C(=O)OC)c(-c2cccc(Cl)c2)n2c1CS(=O)C2 (centres undefined),i,i,i,i,i,/,/,/,/
COc1ccc2nc(C)cc(NCc3ccc(F)cc3)c2c1,i,-8.4*,i,i,i,i,i,i,i
COc1ccc(C(O)(C2CCCCC2)C(CN2CCOCC2)c2ccccc2)cc1 (centres undefined),i,i,i,i,i,/,/,/,/
CN(C)/C=C1/N=C(c2ccccc2)OC1=O,i,i,i,i,i,/,/,/,/
CCCCc1ccc(/C(C)=N/NC(=O)C2CCCC2)cc1,i,i,i,i,i,/,/,/,/
O=c1[nH]c(C(F)(F)F)nc2c1nnn2Cc1ccccc1F,i,-5.2*,i,i,i,i,i,i,i
Cc1nnc(NC(=O)CSc2nnc(CCc3nc4ccccc4[nH]3)n2C)s1,i,-4.6*,i,i,i,i,i,i,i
CCCc1nc(SC)[nH]c(=O)c1C,i,i,i,i,i,/,/,/,/
COc1cc(F)ccc1S(=O)(=O)N1CCN(C23CC4CC(CC(C4)C2)C3)CC1,i,i,i,i,i,/,/,/,/
O=C(CN1C(=O)NC2(CCCC2)C1=O)N1CCN(c2cccc(C(F)(F)F)c2)CC1,i,i,i,i,i,/,/,/,/
Cc1cc2cc3c(cc2nc1SCC(=O)N1c2ccccc2CC1C)OCO3 (centres undefined),i,-5*,i,i,i,84%*,i,i,i
COc1cccc(NC(=O)C(OC(=O)c2cnc(C)cn2)c2ccccc2)c1 (centres undefined),i,-6.2*,i,i,i,i,i,i,i
COc1cc(NC(=S)N2CCCCC2C)c(OC)cc1Cl (centres undefined),i,-6.5*,i,i,i,i,i,i,i
COc1ccc2oc(C(=O)OCC(=O)NCc3ccco3)c(C)c2c1,i,-6.4*,i,i,i,i,i,i,i

# Screening data from PubChem BioAssay.
